Reference: ChEMBL document CHEMBL3632578, “Identification of β-Lapachone Analogs as Novel MALT1 Inhibitors To Treat an Aggressive Subtype of Diffuse Large B-Cell Lymphoma” (J Med Chem, 2015)

Experiments:
[1] = molecular target: T1, Mucosa-associated lymphoid tissue lymphoma translocation protein 1 (Homo sapiens, UniProt Q9UDY8); assay: Inhibition of His-tagged human MALT1 (catalytic domain-339-719 aa) by fluorescence based assay using 25 uM Ac-LRSR-AMC as substrate
T1 sequence (Q9UDY8 whole entry): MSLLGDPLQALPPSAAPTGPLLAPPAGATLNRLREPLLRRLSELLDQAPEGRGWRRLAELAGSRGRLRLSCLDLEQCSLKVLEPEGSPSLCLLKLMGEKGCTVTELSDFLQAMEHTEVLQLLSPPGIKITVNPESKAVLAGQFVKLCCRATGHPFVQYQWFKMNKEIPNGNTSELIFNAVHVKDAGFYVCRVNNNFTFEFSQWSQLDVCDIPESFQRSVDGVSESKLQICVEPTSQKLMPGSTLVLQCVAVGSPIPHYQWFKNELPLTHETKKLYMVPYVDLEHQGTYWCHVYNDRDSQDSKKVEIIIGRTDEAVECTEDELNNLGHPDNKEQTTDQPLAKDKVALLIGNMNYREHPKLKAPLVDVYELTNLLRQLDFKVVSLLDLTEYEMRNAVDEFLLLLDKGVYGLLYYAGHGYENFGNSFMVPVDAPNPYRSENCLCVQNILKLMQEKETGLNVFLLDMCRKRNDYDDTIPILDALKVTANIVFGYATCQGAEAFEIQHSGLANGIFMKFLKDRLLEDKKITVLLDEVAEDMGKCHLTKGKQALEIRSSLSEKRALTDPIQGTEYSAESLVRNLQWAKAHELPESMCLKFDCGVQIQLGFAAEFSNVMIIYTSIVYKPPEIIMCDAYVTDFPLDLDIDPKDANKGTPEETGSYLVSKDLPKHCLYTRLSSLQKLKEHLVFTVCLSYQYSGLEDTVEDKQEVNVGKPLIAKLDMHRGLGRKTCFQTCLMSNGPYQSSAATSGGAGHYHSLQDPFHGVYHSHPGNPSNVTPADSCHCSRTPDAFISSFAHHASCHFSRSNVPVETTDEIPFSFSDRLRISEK

[2] = Antiproliferative activity against human OCI-LY3 cells after 48 hrs by MTT assay; format: functional, cell-based; details: OCI-Ly3, 48 h
[3] = molecular target: T2, Mucosa-associated lymphoid tissue lymphoma translocation protein 1 (Homo sapiens) (UniProt Q9UDY8); assay: Inhibition of MALT1 paracaspase activity in human OCI-LY3 cells assessed as decrease in cleaved CYLD level after 24 hrs by western blot analysis; format: cell-based
T2 sequence (whole entry): T1 sequence (Q9UDY8 whole entry)

[4] = molecular target: T1, Mucosa-associated lymphoid tissue lymphoma translocation protein 1; assay: Inhibition of MALT1 in human Jurkat cell lysate preincubated for 2 hrs followed by addition of 25 uM Ac-LRSR-AMC substrate for 3 hrs by fluorescence based assay; format: cell-free
Summary of the method: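 MALT1 paracaspase activity in Jurkat cell lysate, read as fluorescence from AMC (7-amino-4-methylcoumarin) released when MALT1 cleaves the fluorogenic tetrapeptide Ac-LRSR-AMC. Inhibition is taken against an untreated control. IC50 is the mean of two independent experiments, each run in duplicate.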

A549 = assay: Antiproliferative activity against human A549 cells; format: functional, cell-based
[5] = Antiproliferative activity against human SupT1 cells; format: functional, cell-based; details: SUP-T1
HuT78 = assay: Antiproliferative activity against human HUT78 cells; format: functional, cell-based
[6] = Antiproliferative activity against human MJ cells; format: functional, cell-based
[7] = Antiproliferative activity against human NK92 cells; format: functional, cell-based

Structure (SMILES) | IC50 [1] [µM] | IC50 [2] [µM] | IC50 [4] [µM] | further results
CC1(C)CCC2=C(O1)c1ccc(F)cc1C(=O)C2=O | 1.5 | 3.3 | – | inhibition [3]: Dose-dependent effect
O=C1C=C(NCCCN2CCCC2)c2ccccc2C1=O | – | – | 11.9 | –
CC(C)=CCC1=C(O)C(=O)c2cc(F)ccc2C1=O | – | – | > 10 | –
CC1(C)CCC2=C(O1)c1ccc(C#N)cc1C(=O)C2=O | 1.6 | 1.5 | – | IC50 (A549): 5.7 µM; IC50 [5]: 5.6 µM; IC50 (HuT78): 12.3 µM; IC50 [6]: 16.7 µM; inhibition [3]: Dose-dependent effect; IC50 [7]: 17 µM
CC(C)(C)OC(=O)NCCNC1=CC(=O)C(=O)c2ccccc21 | – | – | 14.9 | –
O=C1C=C(NC2CCN(Cc3ccccc3)CC2)c2ccccc2C1=O | – | – | 5.4 | –
O=C1C=C(NCC(=O)N2CCCC2)c2ccccc2C1=O | – | – | 4.1 | –
O=C1C=C(NCCc2ccccc2)c2ccccc2C1=O | – | – | > 100 | –
CC(C)NC1=CC(=O)C(=O)c2ccccc21 | – | – | 20.4 | –
O=C1C=C(NCCN2CCOCC2)c2ccccc2C1=O | – | – | 21.9 | –
CC1(C)CCC2=C(O1)c1ccc([N+](=O)[O-])cc1C(=O)C2=O | 0.4 | 4.6 | – | –
CC1(C)CCC2=C(O1)c1ccc(Br)cc1C(=O)C2=O | 9.2 | 4.1 | – | –
COCCNC1=CC(=O)C(=O)c2ccccc21 | – | > 10 | 7.8 | –
COc1cc2c(cc1OC)C(=O)C1=C(CCC(C)(C)O1)C2=O | – | – | > 10 | –
O=C1C=C(NCCCN2CCCC2=O)c2ccccc2C1=O | – | – | 14.4 | –
CC(C)=CCC1=C(O)C(=O)c2cc(Br)ccc2C1=O | – | – | > 10 | –
CNC(=O)CNC1=CC(=O)C(=O)c2ccccc21 | – | 9.4 | 3 | –
COc1ccc2c(c1)C1=C(CCC(C)(C)O1)C(=O)C2=O | 9.2 | 17 | – | –
COc1cc2c(cc1OC)C1=C(CCC(C)(C)O1)C(=O)C2=O | 2.3 | 8.5 | – | –
COCCOc1nc(-c2ccc(Cl)c(Cl)c2)n(-c2ccc(NC(=O)CCl)cc2)n1 | 3.3 | 2.6 | – | –
O=C1C=C(NC2CCN(Cc3ccccc3)C2)c2ccccc2C1=O (stereo not drawn) | – | > 10 | 1.5 | –
COc1ccc2c(c1)C(=O)C(=O)C1=C2OC(C)(C)CC1 | 0.6 | 3.1 | – | –
CC1(C)CCC2=C(O1)c1ccccc1C(=O)C2=O [LAPACHONE] | 1.2 | 4 | 1.9 | –
O=C(CNC1=CC(=O)C(=O)c2ccccc21)NCCc1ccccc1 | – | – | 3.1 | –
CN(C)C1=CC(=O)C(=O)c2ccccc21 | – | > 10 | 2.5 | –
CC1(C)CCC2=C(O1)c1cc(O)ccc1C(=O)C2=O | 9.3 | – | – | –
CN(C)CCNC1=CC(=O)C(=O)c2ccccc21 | – | – | 1.6 | –
